The target of data set [1] is Tyrosine-protein kinase ABL1 (Homo sapiens) (UniProt P00519). As to the kind of experiment: Inhibition of ABL (unknown origin) using fluorescence labeled peptide as substrate at 10 uM by IMAP assay relative to control. Put shortly: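 IMAP fluorescence-polarization kinase assay: fluorescently labelled substrate peptide phosphorylated, then captured by trivalent-metal nanoparticles, slowing rotation. Compound at 10 µM, triplicates, percent inhibition reported.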

For data set [2] the target is unchanged. As to the kind of experiment: Inhibition of ABL (unknown origin) using biotinylated peptide as substrate at 10 uM by TR-FRET assay relative to control. On the technique in general: Time-resolved FRET reads energy transfer from a long-lived donor to a nearby acceptor.
For data set [3], the target named is Vascular endothelial growth factor receptor 2 (Homo sapiens) (UniProt P35968). As to the kind of experiment: Inhibition of VEGFR2 (unknown origin) using biotinylated peptide as substrate at 10 uM by TR-FRET assay relative to control.
Sequence of Vascular endothelial growth factor receptor 2 (Homo sapiens) (P35968 whole entry): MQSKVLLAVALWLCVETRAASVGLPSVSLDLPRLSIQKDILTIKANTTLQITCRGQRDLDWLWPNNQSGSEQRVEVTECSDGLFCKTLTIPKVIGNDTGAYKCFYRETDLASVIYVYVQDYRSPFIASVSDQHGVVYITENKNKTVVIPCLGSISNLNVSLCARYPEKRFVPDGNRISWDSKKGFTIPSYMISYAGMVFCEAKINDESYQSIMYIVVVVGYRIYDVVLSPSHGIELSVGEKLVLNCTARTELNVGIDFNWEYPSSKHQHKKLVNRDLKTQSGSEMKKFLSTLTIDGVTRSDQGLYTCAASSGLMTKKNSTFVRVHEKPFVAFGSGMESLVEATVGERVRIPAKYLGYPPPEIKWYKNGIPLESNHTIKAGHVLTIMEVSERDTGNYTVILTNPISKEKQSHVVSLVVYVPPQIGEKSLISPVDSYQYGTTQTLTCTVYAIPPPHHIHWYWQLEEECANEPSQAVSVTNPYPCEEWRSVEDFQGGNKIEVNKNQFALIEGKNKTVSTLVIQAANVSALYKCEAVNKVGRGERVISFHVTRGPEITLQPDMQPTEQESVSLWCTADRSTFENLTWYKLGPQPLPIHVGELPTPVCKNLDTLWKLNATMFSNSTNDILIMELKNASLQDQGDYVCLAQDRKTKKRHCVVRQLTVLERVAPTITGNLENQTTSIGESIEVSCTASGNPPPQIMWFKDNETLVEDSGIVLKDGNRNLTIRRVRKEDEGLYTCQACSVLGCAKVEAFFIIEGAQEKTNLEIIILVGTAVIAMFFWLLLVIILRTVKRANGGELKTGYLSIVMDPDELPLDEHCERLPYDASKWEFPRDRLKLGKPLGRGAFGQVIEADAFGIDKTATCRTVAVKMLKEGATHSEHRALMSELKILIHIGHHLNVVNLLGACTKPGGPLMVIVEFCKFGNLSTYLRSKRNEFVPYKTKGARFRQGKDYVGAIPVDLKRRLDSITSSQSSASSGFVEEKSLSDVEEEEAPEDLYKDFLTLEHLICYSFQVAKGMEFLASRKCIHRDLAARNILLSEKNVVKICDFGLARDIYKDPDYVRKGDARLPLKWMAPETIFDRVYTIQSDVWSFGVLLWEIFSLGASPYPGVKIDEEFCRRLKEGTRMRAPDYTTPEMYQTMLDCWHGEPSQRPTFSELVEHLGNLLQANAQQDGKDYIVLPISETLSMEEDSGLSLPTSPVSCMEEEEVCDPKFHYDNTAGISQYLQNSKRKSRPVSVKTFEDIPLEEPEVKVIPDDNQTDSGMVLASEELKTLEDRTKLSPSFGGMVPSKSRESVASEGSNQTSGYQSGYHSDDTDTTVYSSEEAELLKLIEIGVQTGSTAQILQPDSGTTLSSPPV
The target in data set [4] is Non-receptor tyrosine-protein kinase TNK1 (Homo sapiens, UniProt Q13470). As to the kind of experiment: Binding affinity to TNK1 in SILAC-labeled human MDA-MB-231 cells lysate by mass spectrometry based kinAffinity assay. The class given is subcellular. Put shortly:
(§1)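 MDA-MB-231 lysate applied to KinAffinity matrix of immobilized broadband kinase inhibitors at graded densities to obtain BC50 per target. Competition then run with increasing free compound to give CC50; Kd derived by Cheng-Prusoff. Two competition experiments in parallel to check equilibrium, one with lysate pre-incubated with compound before adding matrix. Quantitation by mass spectrometry.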

Data set [5] addresses Mitogen-activated protein kinase kinase kinase kinase 5 (Homo sapiens, UniProt Q9Y4K4). As to the kind of experiment: Binding affinity to MAP4K5 in SILAC-labeled human MDA-MB-231 cells lysate by mass spectrometry based kinAffinity assay. The class given is subcellular. Put shortly: (§2)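 Chemical proteomics: MDA-MB-231 lysate bound to matrix of immobilized broad kinase inhibitors at several densities (BC50), then competed with increasing free compound (CC50); proteins quantified by mass spectrometry, Kd via Cheng-Prusoff. Two competition formats run in parallel to check equilibrium.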

The target in data set [6] is Tyrosine-protein kinase Lyn (Homo sapiens, UniProt P07948). As to the kind of experiment: Binding affinity to LYN in SILAC-labeled human MDA-MB-231 cells lysate by mass spectrometry based kinAffinity assay. Type of data set: subcellular. Put shortly:
as §2

The next data set deals with Aurora kinase B (Homo sapiens, UniProt Q96GD4). As to the kind of experiment: Binding affinity to AURKB in SILAC-labeled human MDA-MB-231 cells lysate by mass spectrometry based kinAffinity assay. The class given is subcellular. Put shortly: as §2
Sequence of Aurora kinase B (Q96GD4 whole entry): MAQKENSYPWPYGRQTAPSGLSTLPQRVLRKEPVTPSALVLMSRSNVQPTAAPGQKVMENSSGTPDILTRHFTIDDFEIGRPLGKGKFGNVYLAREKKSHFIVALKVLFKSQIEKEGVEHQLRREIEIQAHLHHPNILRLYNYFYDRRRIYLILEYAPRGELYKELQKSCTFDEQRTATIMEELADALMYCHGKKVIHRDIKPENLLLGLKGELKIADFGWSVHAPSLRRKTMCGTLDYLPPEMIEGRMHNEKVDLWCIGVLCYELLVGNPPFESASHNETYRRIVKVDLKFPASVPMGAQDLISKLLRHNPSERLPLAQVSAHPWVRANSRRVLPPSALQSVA
Data set [7] concerns the target Tyrosine-protein kinase Yes (Homo sapiens, UniProt P07947). As to the kind of experiment: Binding affinity to YES in SILAC-labeled human MDA-MB-231 cells lysate by mass spectrometry based kinAffinity assay. Type of data set: subcellular. Put shortly: as §1
The target in data set [8] is Tyrosine-protein kinase Fer (Homo sapiens, UniProt P16591). As to the kind of experiment: Binding affinity to FER in SILAC-labeled human MDA-MB-231 cells lysate by mass spectrometry based kinAffinity assay. Type of data set: subcellular. Put shortly: as §2
Sequence of Tyrosine-protein kinase Fer (P16591 whole entry): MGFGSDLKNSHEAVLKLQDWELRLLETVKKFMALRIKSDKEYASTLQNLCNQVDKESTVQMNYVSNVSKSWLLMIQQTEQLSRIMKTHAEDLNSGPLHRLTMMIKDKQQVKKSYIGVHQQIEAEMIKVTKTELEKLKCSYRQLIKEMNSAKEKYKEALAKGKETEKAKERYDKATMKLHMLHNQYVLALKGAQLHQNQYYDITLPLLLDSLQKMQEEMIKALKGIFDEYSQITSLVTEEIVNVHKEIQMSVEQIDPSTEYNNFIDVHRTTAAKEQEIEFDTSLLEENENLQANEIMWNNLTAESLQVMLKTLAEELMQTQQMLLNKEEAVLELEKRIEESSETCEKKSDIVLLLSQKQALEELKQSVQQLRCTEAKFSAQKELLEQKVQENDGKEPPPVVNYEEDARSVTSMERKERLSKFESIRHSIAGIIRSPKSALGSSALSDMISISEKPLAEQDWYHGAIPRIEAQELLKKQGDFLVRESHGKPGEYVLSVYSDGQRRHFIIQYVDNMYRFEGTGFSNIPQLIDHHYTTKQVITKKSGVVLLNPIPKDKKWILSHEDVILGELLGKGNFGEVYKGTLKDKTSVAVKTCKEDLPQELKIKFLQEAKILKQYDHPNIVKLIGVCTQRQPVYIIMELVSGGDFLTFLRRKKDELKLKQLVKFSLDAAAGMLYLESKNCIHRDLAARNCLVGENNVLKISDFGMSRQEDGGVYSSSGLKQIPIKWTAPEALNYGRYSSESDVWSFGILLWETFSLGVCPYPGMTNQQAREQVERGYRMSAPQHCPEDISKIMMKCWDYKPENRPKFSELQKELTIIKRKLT
The target in data set [9] is Serine/threonine-protein kinase/endoribonuclease IRE1 (Homo sapiens, UniProt O75460). As to the kind of experiment: Binding affinity to IRE1 in SILAC-labeled human MDA-MB-231 cells lysate by mass spectrometry based kinAffinity assay. Type of data set: subcellular. Put shortly:
as §2

The next data set deals with Aurora kinase A (Homo sapiens, UniProt O14965). As to the kind of experiment: Binding affinity to AURKA in SILAC-labeled human MDA-MB-231 cells lysate by mass spectrometry based kinAffinity assay. The class given is subcellular. Put shortly:
as §2

For data set [10], the target named is 5'-AMP-activated protein kinase subunit beta-2 (Homo sapiens, UniProt O43741). As to the kind of experiment: Binding affinity to PRKAB2 in SILAC-labeled human MDA-MB-231 cells lysate by mass spectrometry based kinAffinity assay. Type of data set: subcellular. Put shortly: as §1
Data set [11] deals with 5'-AMP-activated protein kinase subunit gamma-2 (Homo sapiens, UniProt Q9UGJ0). As to the kind of experiment: Binding affinity to PRKAG2 in SILAC-labeled human MDA-MB-231 cells lysate by mass spectrometry based kinAffinity assay. Type of data set: subcellular. Put shortly:
as §1

For another data set, the target named is TGF-beta receptor type-2 (Homo sapiens, UniProt P37173). As to the kind of experiment: Binding affinity to TGFBR2 in SILAC-labeled human MDA-MB-231 cells lysate by mass spectrometry based kinAffinity assay. The class given is subcellular. Put shortly:
as §1

The target of data set [12] is Mitogen-activated protein kinase kinase kinase kinase 3 (Homo sapiens, UniProt Q8IVH8). As to the kind of experiment: Binding affinity to MAP4K3 in SILAC-labeled human MDA-MB-231 cells lysate by mass spectrometry based kinAffinity assay. Type of data set: subcellular. Put shortly:
as §2

The target in data set [13] is Serine/threonine-protein kinase 4 (Homo sapiens, UniProt Q13043). As to the kind of experiment: Binding affinity to MST1 in SILAC-labeled human MDA-MB-231 cells lysate by mass spectrometry based kinAffinity assay. Type of data set: subcellular. Put shortly:
as §1

Data set [14] deals with Serine/threonine-protein kinase ULK3 (Homo sapiens, UniProt Q6PHR2). As to the kind of experiment: Binding affinity to ULK3 in SILAC-labeled human MDA-MB-231 cells lysate by mass spectrometry based kinAffinity assay. Type of data set: subcellular. Put shortly: as §1
Sequence of Serine/threonine-protein kinase ULK3 (Q6PHR2 whole entry): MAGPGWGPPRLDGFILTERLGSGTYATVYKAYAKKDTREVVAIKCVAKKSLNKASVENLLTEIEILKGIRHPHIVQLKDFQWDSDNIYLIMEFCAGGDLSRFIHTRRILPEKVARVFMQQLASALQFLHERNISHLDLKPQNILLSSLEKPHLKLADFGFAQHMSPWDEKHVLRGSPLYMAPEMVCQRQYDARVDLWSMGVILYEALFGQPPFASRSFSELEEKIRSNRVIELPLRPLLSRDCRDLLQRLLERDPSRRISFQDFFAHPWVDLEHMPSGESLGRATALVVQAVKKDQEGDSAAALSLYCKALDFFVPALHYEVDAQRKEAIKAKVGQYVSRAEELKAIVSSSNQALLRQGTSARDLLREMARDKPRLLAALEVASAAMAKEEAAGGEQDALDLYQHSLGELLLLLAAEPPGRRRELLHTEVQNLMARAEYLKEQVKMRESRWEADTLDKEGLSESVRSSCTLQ
The target in data set [15] is TRAF family member-associated NF-kappa-B activator (Homo sapiens, UniProt Q92844). As to the kind of experiment: Binding affinity to TANK in SILAC-labeled human MDA-MB-231 cells lysate by mass spectrometry based kinAffinity assay. Type of data set: subcellular. Put shortly: as §1
Data set [16] deals with MAP/microtubule affinity-regulating kinase 3 (Homo sapiens, UniProt P27448). As to the kind of experiment: Binding affinity to MARK3 in SILAC-labeled human MDA-MB-231 cells lysate by mass spectrometry based kinAffinity assay. Type of data set: subcellular. Put shortly:
as §2

Data set [17] addresses Mitogen-activated protein kinase kinase kinase 2 (Homo sapiens, UniProt Q9Y2U5). As to the kind of experiment: Binding affinity to MAP3K2 in SILAC-labeled human MDA-MB-231 cells lysate by mass spectrometry based kinAffinity assay. The class given is subcellular. Put shortly:
as §2

Data set [18] has as its target Serine/threonine-protein kinase SIK2 (Homo sapiens, UniProt Q9H0K1). As to the kind of experiment: Binding affinity to QIK in SILAC-labeled human MDA-MB-231 cells lysate by mass spectrometry based kinAffinity assay. The class given is subcellular. Put shortly: as §1
The test system of the next data set is MDA-MB-231. As to the kind of experiment: Antimigratory activity against human MDA-MB-231 cells after 3.5 hrs by microscopy based Boyden chamber assay. Type of data set: functional, cell-based. The note with it: MDA-MB-231, 3.5 h. Put shortly:
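Modified Boyden chamber: MDA-MB-231 cells plated in 0.1% FCS medium, migrating through 8 µm pore membrane toward 1% FCS chemoattractant for 3.5 h; transmigrated cells counted microscopically in at least 5 random fields per well.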

Data set [19] is described as follows: Solubility of the compound […] after 24 hrs by UV-based HPLC analysis. To be noted: DMSO. Type of data set: physicochemical. Put shortly: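 Solubility in water: DMSO stock aliquots diluted into water, shaken 24 h at room temperature, filtered through 0.45 µm nylon, then quantified by HPLC-UV with a C18 column and 70% ACN. Run in triplicate.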
A short description of data set [20]: Apparent permeability from apical to basolateral side in human Caco2 cells at 10 uM after 2 hrs by LC-MS/MS analysis. The class given is ADME, cell-based. To be noted: Caco-2. Put shortly: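 Caco-2 cells differentiated three weeks in 96-well format, monolayer integrity checked by Lucifer yellow transport. Compound at 10 µM for 2 h; apical buffer HBSS/10 mM HEPES/glucose pH 6.5 with 100 µM Lucifer yellow, basolateral buffer pH 7.4. Papp = (dQ/dt)/C0A; efflux ratio Papp(B→A)/Papp(A→B).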

A short description of data set [21]: Stability in human plasma assessed as parent compound remaining. Type of data set: ADME, cell-free.
Data set [22] can be described thus: Protein binding in human plasma. To be noted: read-out: PPB (converted). Type of data set: ADME, cell-free.
Data set [23] can be described thus: Protein binding in mouse plasma. Type of data set: ADME, cell-free. To be noted: read-out: PPB (converted).
Data set [24] in a line: Toxicity in mouse assessed as drug tolerability at 300 mg/kg, po. Type of data set: organism-based. To be noted: in vivo.
The nature of data set [25]: Selectivity ratio of compound effect for anti-invasive activity against human MDA-MB-231 cells to IC50 for AXL (unknown origin) phosphorylation.

Values after ≈ are worked out from the molar mass of the structure shown.

Sequence of Tyrosine-protein kinase ABL1 (Homo sapiens) (P00519 whole entry): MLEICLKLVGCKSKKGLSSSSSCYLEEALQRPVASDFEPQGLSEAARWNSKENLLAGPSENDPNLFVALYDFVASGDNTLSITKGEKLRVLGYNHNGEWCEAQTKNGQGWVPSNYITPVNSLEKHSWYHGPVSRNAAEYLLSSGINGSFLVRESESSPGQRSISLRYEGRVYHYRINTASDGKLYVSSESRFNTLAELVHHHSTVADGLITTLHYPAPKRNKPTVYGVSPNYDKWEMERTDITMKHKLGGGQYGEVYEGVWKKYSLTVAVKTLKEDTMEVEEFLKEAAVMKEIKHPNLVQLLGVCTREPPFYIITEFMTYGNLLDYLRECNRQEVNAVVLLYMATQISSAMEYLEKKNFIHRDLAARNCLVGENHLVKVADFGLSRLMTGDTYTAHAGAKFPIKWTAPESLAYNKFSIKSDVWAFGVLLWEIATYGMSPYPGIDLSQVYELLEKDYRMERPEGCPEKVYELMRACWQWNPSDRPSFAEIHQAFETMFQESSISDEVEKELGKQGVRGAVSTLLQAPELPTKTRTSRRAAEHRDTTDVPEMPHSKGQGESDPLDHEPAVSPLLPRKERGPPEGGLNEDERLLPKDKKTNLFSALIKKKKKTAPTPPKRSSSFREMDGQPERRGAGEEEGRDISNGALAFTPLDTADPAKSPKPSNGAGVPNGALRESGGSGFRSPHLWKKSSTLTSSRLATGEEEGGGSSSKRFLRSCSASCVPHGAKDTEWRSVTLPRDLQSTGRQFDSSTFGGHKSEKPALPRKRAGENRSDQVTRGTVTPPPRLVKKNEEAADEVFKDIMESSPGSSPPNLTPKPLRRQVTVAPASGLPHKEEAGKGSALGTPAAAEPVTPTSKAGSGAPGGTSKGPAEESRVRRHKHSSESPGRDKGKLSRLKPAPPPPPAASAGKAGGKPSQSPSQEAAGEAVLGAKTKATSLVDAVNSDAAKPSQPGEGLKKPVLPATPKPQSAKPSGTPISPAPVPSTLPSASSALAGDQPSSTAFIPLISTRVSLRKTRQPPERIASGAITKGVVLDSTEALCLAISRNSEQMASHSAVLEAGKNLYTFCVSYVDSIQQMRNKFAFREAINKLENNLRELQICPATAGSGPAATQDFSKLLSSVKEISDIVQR
Sequence of Tyrosine-protein kinase Yes (P07947 whole entry): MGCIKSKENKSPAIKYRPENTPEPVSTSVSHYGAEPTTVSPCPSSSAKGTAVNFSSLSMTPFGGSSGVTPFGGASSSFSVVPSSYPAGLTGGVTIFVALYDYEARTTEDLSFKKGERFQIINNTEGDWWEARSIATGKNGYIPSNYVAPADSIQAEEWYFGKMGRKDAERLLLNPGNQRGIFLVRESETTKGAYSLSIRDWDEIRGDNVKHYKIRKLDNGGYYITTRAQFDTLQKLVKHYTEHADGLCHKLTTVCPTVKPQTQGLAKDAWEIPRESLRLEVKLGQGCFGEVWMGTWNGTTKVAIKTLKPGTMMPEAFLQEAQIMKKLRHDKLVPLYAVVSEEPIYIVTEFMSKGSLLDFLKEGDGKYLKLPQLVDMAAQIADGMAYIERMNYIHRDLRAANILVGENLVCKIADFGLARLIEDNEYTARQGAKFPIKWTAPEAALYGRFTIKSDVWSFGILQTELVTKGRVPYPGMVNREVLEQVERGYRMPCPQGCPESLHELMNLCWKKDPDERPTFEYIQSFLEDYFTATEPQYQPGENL
Sequence of Aurora kinase A (O14965 whole entry): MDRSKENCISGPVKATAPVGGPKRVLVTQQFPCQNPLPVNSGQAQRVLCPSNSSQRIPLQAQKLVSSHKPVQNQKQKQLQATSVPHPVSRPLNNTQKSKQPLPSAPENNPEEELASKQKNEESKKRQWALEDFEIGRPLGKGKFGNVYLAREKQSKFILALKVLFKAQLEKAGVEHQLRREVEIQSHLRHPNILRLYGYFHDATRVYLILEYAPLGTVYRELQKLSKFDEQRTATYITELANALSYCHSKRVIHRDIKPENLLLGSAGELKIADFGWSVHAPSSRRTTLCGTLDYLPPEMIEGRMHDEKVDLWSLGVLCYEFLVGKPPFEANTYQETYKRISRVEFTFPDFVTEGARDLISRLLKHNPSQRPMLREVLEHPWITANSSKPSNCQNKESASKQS

The term IC50 denotes the concentration that gives 50% inhibition. The low end stands for greater potency, the high end for weaker potency. A word on the solubility: it is the concentration that dissolves in the medium under given conditions. What is called Papp A→B is the apparent permeability from the apical to the basolateral side of a cell layer. For the compound `COc1cc2c(Oc3ccc(NS(=O)(=O)c4cc(F)ccc4F)cc3F)ccnc2cc1OCCCN1CCN(C)CC1`, the Efficacy in [1], in data set [2] and in [3] was 83 to 100% in each case. Further, the “Kd(free)” value in data set [4] was 0.024 µM; in [5], 0.024 µM; in [6] it was 0.029 µM; on Aurora kinase B it was above 0.069 µM; in data set [7], 0.178 µM; in data set [8] it was 0.679 µM. The “Kd(free)” value is 0.723 µM in [9]; 0.847 µM at Aurora kinase A; 0.969 µM in data set [10]; 1.078 µM in data set [11]; 1.86 µM on TGF-beta receptor type-2; 2.08 µM in data set [12]. The “Kd(free)” value in data set [13] was 2.433 µM; in [14] it was above 2.514 µM; in [15], 3.418 µM; in data set [16] it was 3.854 µM; in [17] it was 4.396 µM; in data set [18] it was 4.518 µM. Besides, half-maximal inhibition in the data set with MDA-MB-231 (IC50) required 2.5 µM. Further, in data set [19], the concentration in solution (solubility at 24 h) was 68.8 µM (≈ 42.4 µg/mL). For the same compound, in data set [20], the Papp A→B at 2 h, 10 µM came out at 7.4 ×10⁻⁶ cm/s. Besides, the Stability in [21] stood at 96.3%. In addition, the fraction unbound in [22] is 0.009; in data set [23], 0.028. For the same compound, the Activity result in data set [24] was “Non-Toxic”. Also, the Selectivity ratio in [25] was 2 - 6.

With `COc1cc2c(Oc3ccc(NS(=O)(=O)c4ccccc4C(F)(F)F)cc3F)ccnc2cc1OCCCN1CCN(C)CC1`, the Efficacy in data set [1], in data set [2] and in [3] was 83 to 100% in each case. Also, half-maximal inhibition with MDA-MB-231 (IC50) was put at 4.6 µM. The Selectivity ratio in [25] is 2 - 6.

`COc1cc2c(Oc3ccc(NS(=O)(=O)c4cc(F)ccc4F)cc3F)ccnc2cc1OCCCN1CCCC(C)C1` (stereo not drawn): the Efficacy in data set [1], in data set [2] and in data set [3] was 83 to 100% in each case. The same compound gave an IC50 in the data set on MDA-MB-231 of 3.3 µM. This compound registered a solubility at 24 h in [19] of 18 µM (≈ 11.1 µg/mL). For the same compound, the Papp A→B at 2 h, 10 µM in data set [20] was determined as 2.4 ×10⁻⁶ cm/s. Further, the Stability in data set [21] is on record as 99.1%. The figures for the fraction unbound in data set [22] and in data set [23] were 0.015 and 0.041, respectively. Moreover, the Activity entry in data set [24] is “Non-Toxic”. Moreover, in [25], the Selectivity ratio is on record as 2 - 6.

Turning to `COc1cc2c(Oc3ccc(NS(=O)(=O)c4c(F)cccc4F)cc3F)ccnc2cc1OCCCN1CCN(C)CC1`, the Efficacy in data set [1], in [2] and in data set [3] was 83 to 100% in each case. Further, the “Kd(free)” value in data set [4] is 0.014 µM; in data set [5] it was 0.008 µM; in data set [6] it was 0.011 µM; at Aurora kinase B, 0.034 µM; in [7], 0.04 µM; in [8], 0.304 µM. The “Kd(free)” value in data set [9] was 0.243 µM; at Aurora kinase A, 0.146 µM; in data set [10], 1.907 µM; in [11], 2.296 µM; on TGF-beta receptor type-2, 7.385 µM; in [12] it was 1.367 µM. Moreover, the “Kd(free)” value in data set [13] is 2.08 µM; in data set [14] it was above 2.513 µM; in data set [15], 1.567 µM; in [16], 5.622 µM; in [17] it was 5.518 µM; in data set [18], 3.545 µM. Half-maximal inhibition in the data set on MDA-MB-231 (IC50) required 1.5 µM. Besides, the Selectivity ratio in data set [25] is reported as 2 - 6.

The record behind these values is ChEMBL document CHEMBL4371006, “Discovery of N-[4-(Quinolin-4-yloxy)phenyl]benzenesulfonamides as Novel AXL Kinase Inhibitors” (J Med Chem, 2018).
